How the values were obtained:
[1] = substrate: O=[N+]([O-])c1ccc(OS(=O)(=O)O)cc1; assay: Activity at Pseudomonas aeruginosa recombinant arylsulfatase A expressed in Escherichia coli assessed per mg of protein
Method in brief: (§1)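 Hydrolysis of potassium 4-nitrophenyl sulfate followed by release of 4-nitrophenol; Vmax is expressed per mg protein and Km in mM; Vmax/Km is derived from these.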

[2] = substrate: O=[N+]([O-])c1ccc(OS(=O)(=O)O)cc1; assay: Activity at Pseudomonas aeruginosa recombinant arylsulfatase A expressed in Escherichia coli; method in brief: as §1

B1: Arylsulfatase (Pseudomonas aeruginosa (strain ATCC 15692 / PAO1 / 1C / PRS 101 / LMG12228)), P51691 (protein)
chain: MSKRPNFLVIVADDLGFSDIGAFGGEIATPNLDALAIAGLRLTDFHTASTCSPTRSMLLTGTDHHIAGIGTMAEALTPELEGKPGYEGHLNERVVALPELLREAGYQTLMAGKWHLGLKPEQTPHARGFERSFSLLPGAANHYGFEPPYDESTPRILKGTPALYVEDERYLDTLPEGFYSSDAFGDKLLQYLKERDQSRPFFAYLPFSAPHWPLQAPREIVEKYRGRYDAGPEALRQERLARLKELGLVEADVEAHPVLALTREWEALEDEERAKSARAMEVYAAMVERMDWNIGRVVDYLRRQGELDNTFVLFMSDNGAEGALLEAFPKFGPDLLGFLDRHYDNSLENIGRANSYVWYGPRWAQAATAPSRLYKAFTTQGGIRVPALVRYPRLSRQGAISHAFATVMDVTPTLLDLAGVRHPGKRWRGREIAEPRGRSWLGWLSGETEAAHDENTVTGWELFGMRAIRQGDWKAVYLPAPVGPATWQLYDLARDPGEIHDLADSQPGKLAELIEHWKRYVSETGVVEGASPFLVR
Vmax [1]: 6.1 mmol/min/mg | Km [2]: 0.77 µM

From ChEMBL document CHEMBL1154522, “Aryl sulfamates are broad spectrum inactivators of sulfatases: effects on sulfatases from various sources” (Bioorg Med Chem Lett, 2009)
